Laboratory results as given in ChEMBL document CHEMBL2434965, “Lead optimization of an acylhydrazone scaffold possessing antiviral activity against Lassa virus” (Bioorg Med Chem Lett, 2013).
Active and inactive are the calls of the source. The calls are words filed in the database; no cut-off is given here.

These molecules were tested on Lassa virus (assay: Antiviral activity against Lassa virus by plaque reduction assay). Settings: Mammarenavirus lassaense.
Format: functional, organism-based

In the case of C/C(=N\NC(=O)[C@@H]1C[C@H]1c1ccccc1)c1ccc(NC(=O)c2ccco2)cc1, the Activity is reported as “Active”.

What follows are molecules tested on Sabia virus (assay: Antiviral activity against Sabia virus pseudotype containing viral envelope). Settings: not given.
Format: functional
Procedure, shortened: (§1)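 Lentivirus-based pseudotypes bearing arenavirus envelope glycoprotein. Each run used three or four replicates per concentration, typically 7 to 14 concentrations spaced 0.25 to 0.7 log apart, up to 50 µM. EC50 per experiment came from a four-parameter one-site dose-response fit. Values across experiments were averaged as geometric means, with relative standard error given as SD/√n relative to the mean.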

With C/C(=N\NC(=O)[C@@H]1C[C@H]1c1ccccc1)c1ccc(NC(=O)c2ccco2)cc1 the EC50 was 0.13 µM.

What follows are molecules tested on Lassa virus (assay: Antiviral activity against Lassa virus pseudotype containing envelope glycoprotein incorporated in lentivirus infected in human 293T/17 cells by luciferase reporter gene assay). Settings: Mammarenavirus lassaense, HEK-293T.
Format: functional, organism-based
Procedure, shortened: as §1

Going from COc1cccc(/C(C)=N/NC(=O)C2CC2)c1 to COc1cccc(/C(C)=N/NC(=O)[C@@H]2C[C@H]2c2ccccc2)c1 (relative stereo), the EC50 falls from greater than 50 µM to 0.042 µM.

C/C(=N\NC(=O)[C@@H]1C[C@H]1c1ccccc1)c1ccc(NC(=O)c2ccco2)cc1 and C/C(=N\NC(=O)[C@H]1C[C@@H]1c1ccccc1)c1ccc(NC(=O)c2ccco2)cc1 (relative stereo) are the same in EC50: 0.00034 µM for the first, 0.00034 µM for the second.

First: C/C(=N\NC(=O)[C@@H]1C[C@H]1c1ccccc1)c1ccccc1 (relative stereo)
Second: C/C(=N\NC(=O)[C@@H]1C[C@H]1c1ccccc1)c1ccccc1Cl (relative stereo)
The EC50 of the first is 6.8-fold lower: 0.047 µM for the first, 0.32 µM for the second.

Going from C/C(=N\NC(=O)[C@@H]1C[C@H]1c1ccccc1)c1ccc(Cl)cc1 (relative stereo) to C/C(=N\NC(=O)[C@@H]1C[C@H]1c1ccccc1)c1ccc(Br)cc1 (relative stereo), the EC50 rises from 0.02 µM to 0.47 µM (23-fold). The first is the more potent here.

Compared with C/C(=N\NC(=O)[C@@H]1C[C@H]1c1ccccc1)c1cccc(Br)c1 (relative stereo), C/C(=N\NC(=O)[C@@H]1C[C@H]1c1ccccc1)c1cccc(O)c1 (relative stereo) is 1.7-fold higher in EC50: 0.056 µM for the first, 0.094 µM for the second.

First: C/C(=N\NC(=O)[C@@H]1C[C@H]1c1ccccc1)c1cccc([N+](=O)[O-])c1 (relative stereo)
Second: C/C(=N\NC(=O)[C@@H]1C[C@H]1c1ccccc1)c1ccc([N+](=O)[O-])cc1 (relative stereo)
The EC50 of the first is 4-fold higher: 0.25 µM for the first, 0.062 µM for the second.

C/C(=N\NC(=O)[C@@H]1C[C@H]1c1ccccc1)c1ccccc1O (relative stereo) and C/C(=N\NC(=O)[C@@H]1C[C@H]1c1ccccc1)c1cccc(C)c1C (relative stereo) are within 1.5-fold of each other in EC50: 0.57 µM for the first, 0.8 µM for the second.

Going from C/C(=N\NC(=O)[C@@H]1C[C@H]1c1ccccc1)c1ccc(O)cc1 (relative stereo) to C/C(=N\NC(=O)[C@@H]1C[C@H]1c1ccccc1)c1ccc(C)cc1 (relative stereo), the EC50 rises from 0.0023 µM to 0.009 µM (3.9-fold).

Compared with COc1ccc(/C(C)=N/NC(=O)[C@@H]2C[C@H]2c2ccccc2)cc1 (relative stereo), C/C(=N\NC(=O)[C@@H]1C[C@H]1c1ccccc1)c1ccc(F)cc1 (relative stereo) is 13-fold higher in EC50: 0.004 µM for the first, 0.052 µM for the second.

Compared with C/C(=N\NC(=O)[C@@H]1C[C@H]1c1ccccc1)c1cccc(C)c1 (relative stereo), C/C(=N\NC(=O)[C@@H]1C[C@H]1c1ccccc1)c1ccc(C)c(C)c1 (relative stereo) is 15-fold lower in EC50: 0.058 µM for the first, 0.0039 µM for the second. The second is the more potent here.

Compared with C/C(=N\NC(=O)[C@@H]1C[C@H]1c1ccccc1)c1ccc(C)cc1C (relative stereo), C/C(=N\NC(=O)[C@@H]1C[C@H]1c1ccccc1)c1ccc(Cl)c(Cl)c1 (relative stereo) is 2.4-fold lower in EC50: 0.17 µM for the first, 0.072 µM for the second. The second is the more potent here.

Compared with COc1ccc(/C(C)=N/NC(=O)[C@@H]2C[C@H]2c2ccccc2)cc1OC (relative stereo), CC(=O)Nc1ccc(/C(C)=N/NC(=O)[C@@H]2C[C@H]2c2ccccc2)cc1 (relative stereo) is 170-fold lower in EC50: 0.45 µM for the first, 0.0026 µM for the second.

Going from C/C(=N\NC(=O)[C@@H]1C[C@H]1c1ccccc1)c1ccc(C2CCCCC2)cc1 (relative stereo) to C/C(=N\NC(=O)[C@@H]1C[C@H]1c1ccccc1)c1ccc(NC(=O)C2CC2)cc1 (relative stereo), the EC50 falls from 0.024 µM to 0.0021 µM (11-fold).

Compared with C/C(=N\NC(=O)[C@@H]1C[C@H]1c1ccccc1)c1ccc(-c2ccccc2)cc1 (relative stereo), C/C(=N\NC(=O)[C@@H]1C[C@H]1c1ccccc1)c1cccc(NC(=O)c2ccccc2F)c1 (relative stereo) is 7000-fold higher in EC50: 0.0013 µM for the first, 9.1 µM for the second. The first is the more potent here.

Going from C/C(=N\NC(=O)[C@@H]1C[C@H]1c1ccccc1)c1cccc(NC(=O)c2cccs2)c1 (relative stereo) to C/C(=N\NC(=O)[C@@H]1C[C@H]1c1ccccc1)c1ccc(NC(=O)c2ccc(Cl)s2)cc1 (relative stereo), the EC50 falls from 6.3 µM to 0.00095 µM (6600-fold). The second is the more potent here.

Compared with C/C(=N\NC(=O)[C@@H]1C[C@H]1c1ccc(C(C)(C)C)cc1)c1ccccc1 (relative stereo), C/C(=N\NC(=O)[C@@H]1C[C@H]1c1ccc(C(C)(C)C)cc1)c1ccc(Cl)cc1 (relative stereo) is 2.3-fold lower in EC50: 0.015 µM for the first, 0.0066 µM for the second.

Compared with C/C(=N\NC(=O)[C@@H]1C[C@H]1c1ccc(C(C)(C)C)cc1)c1ccc(F)cc1 (relative stereo), C/C(=N\NC(=O)[C@@H]1C[C@H]1c1ccc(C(C)(C)C)cc1)c1cccc(NC(=O)c2ccccc2F)c1 (relative stereo) is 48-fold higher in EC50: 0.016 µM for the first, 0.77 µM for the second.

Each molecule was assayed on Machupo mammarenavirus (assay: Antiviral activity against Machupo virus pseudotype containing viral envelope). Settings: Mammarenavirus machupoense.
Format: functional
Procedure, shortened: as §1

C/C(=N\NC(=O)[C@@H]1C[C@H]1c1ccccc1)c1ccc(NC(=O)c2ccco2)cc1 showed an EC50 of 0.73 µM.

These molecules were tested on Guanarito virus (assay: Antiviral activity against Guanarito virus pseudotype containing viral envelope). Settings: Mammarenavirus guanaritoense.
Format: functional
Procedure, shortened: as §1

In the case of C/C(=N\NC(=O)[C@@H]1C[C@H]1c1ccccc1)c1ccc(NC(=O)c2ccco2)cc1, the EC50 is reported as 0.12 µM.

These molecules were tested on Junin virus (assay: Antiviral activity against Junin virus pseudotype containing viral envelope). Settings: Mammarenavirus juninense.
Format: functional, organism-based
Procedure, shortened: as §1

C/C(=N\NC(=O)[C@@H]1C[C@H]1c1ccccc1)c1ccc(NC(=O)c2ccco2)cc1 showed an EC50 of 0.8 µM.

Each molecule was assayed on Tacaribe virus (assay: Antiviral activity against Tacaribe virus pseudotype containing viral envelope). Settings: Mammarenavirus tacaribeense.
Format: functional, organism-based
Procedure, shortened: as §1

C/C(=N\NC(=O)[C@@H]1C[C@H]1c1ccccc1)c1ccc(NC(=O)c2ccco2)cc1 showed an EC50 of 0.63 µM.
